From article PMC11224971 (The Oncologist, 2024)

Columns and labels:
Assay type in all cases: in vivo, human
[1] = Steady-state pharmacokinetics in plasma, cycle 1 day 8
Outline: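 Plasma was sampled at steady state on cycle 1, day 8, after oral 135 mg/m²/dose BID. AUCSS was calculated by linear trapezoidal approximation through the day-8 24-hour dosing interval. The 24 h concentration was assumed equal to the predose concentration. CLSS was calculated as dose/AUCSS. Cmax, Tmax and t½ were also reported.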

[2] = Pediatric MATCH arm H: safety and tolerability
[3] = tested on: relapsed or refractory advanced solid tumors harboring deleterious genetic alterations in the DDR pathway; experiment: NCI-COG Pediatric MATCH phase II subprotocol; conditions: 135 mg/m^2/dose BID oral
Outline: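 Relapsed/refractory pediatric solid tumors (incl. CNS, non-Hodgkin lymphoma, histiocytosis) assigned by centralized tumor sequencing showing a deleterious BRCA1/2, RAD51C/D or ATM alteration, without germline subtraction or LOH analysis. Oral tablets 135 mg/m²/dose (max 225 mg/dose) twice daily, given continuously in 28-day cycles. Primary endpoint was objective response.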

Structure (SMILES): O=C(c1cc(Cc2n[nH]c(=O)c3ccccc23)ccc1F)N1CCN(C(=O)C2CC2)CC1 [Olaparib]
- Clearance at steady state, mean ± SD ([1]; dose/AUCSS, dose level 1, 135 mg/m^2 BID oral tablet, n = 3): 4.1 ± 3.6 L/h/m^2
- AUC(0-t) ([1]; human, plasma, po, 135 mg/m2): 48800 ± 27800 ng·h/mL
- Cmax ([1]; human, plasma, po, 135 mg/m2): 7500 ± 2700 ng/mL
- Tmax ([1]; human, plasma, po, 135 mg/m2): 1 to 4 h
- half-life ([1]; human, plasma, po, 135 mg/m2): 5.6 ± 4.6 h
- Dose-limiting toxicities ([2]; 2 patients evaluable for DLT, cycle 1, 135 mg/m^2/dose BID): no dose-limiting toxicities
- Hematologic toxicity (overall) ([2]; 6 patients evaluable for toxicity, 135 mg/m^2/dose BID): Minimal hematologic toxicity
- Patients with grade 1/2 anemia ([2]; number of patients, 6 evaluable for toxicity): 3
- Allergic reaction leading to removal from study ([2]; one patient (biallelic tumor loss of ATM), first dose, recurring upon rechallenge): acute allergic reaction (hives)
- Objective response (complete + partial response) ([3]; 6 patients enrolled): no responses
- Median duration assessments, OS ([3]; 6 patients, 95% CI: 0.8-NA): 2.5 months (95% CI: 0.8-NA)
- Median duration assessments, PFS ([3]; Kaplan-Meier, 6 patients, 95% CI: 0.4-NA): 1.5 months (95% CI: 0.4-NA)
- Response assessment, PD (number of patients, %) ([3]; RECIST 1.1, 6 patients evaluated for efficacy): 3 (50%)
